From ChEMBL document CHEMBL1131482 (J Med Chem, 1998)

Columns and labels:
Mus musculus [1] = test: Licking latency was measured before treatment (at dose=25 mg/kg) by using mouse hot plate test; format: functional
Outline: (§1)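 Male Swiss-Webster mice (22-28 g), 23 ± 1 °C, 12-h light/dark cycle, food and water ad libitum. Hot plate at 52.5 ± 0.1 °C with licking latency as read-out and 45 s cutoff. Mice with pre-drug latency below 12 or over 18 s were rejected. Compounds given sc, 5-12 mice per test. Significance was assessed by Dunnett's two-tailed test, P < 0.05.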

Mus musculus [2] = test: Licking latency was measured after 15 min treatment (at dose=10 mg/kg) by using mouse hot plate test; format: functional; outline: as §1
Mus musculus [3] = test: Licking latency was measured after 45 min treatment (at dose=10 mg/kg) by using mouse hot plate test; format: functional; outline: as §1
Mus musculus [4] = test: Licking latency was measured after 30 min treatment (at dose=10 mg/kg) by using mouse hot plate test; format: functional; outline: as §1
Mus musculus [5] = test: MAD: minimal dose able to induce a statistically significant increase of the pain threshold, done on mouse; sc; format: functional
Outline: (§2)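 Mouse hot plate test (52.5 ± 0.1 °C, 45 s cutoff) after sc dosing, in male Swiss-Webster mice. The value is the lowest dose giving a statistically significant rise in pain threshold. Dunnett's two-tailed test compared treated mice at maximum reaction time with pretest time, P < 0.05.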

Mus musculus [6] = test: Licking latency was measured after 30 min treatment (at dose=25 mg/kg) by using mouse hot plate test(*P<0.05); format: functional; outline: as §1
Mus musculus [7] = species on record: Mus musculus; test: Analgesic efficacy is expressed as percentage of that epibatidine, done on mouse.; format: functional
Mus musculus [8] = test: Licking latency was measured after 15 min treatment (at dose=25 mg/kg) by using mouse hot plate test (*P<0.01); format: functional; outline: as §1
Mus musculus [9] = test: Licking latency was measured after 45 min treatment (at dose=25 mg/kg) by using mouse hot plate test (*P<0.05); format: functional; outline: as §1
Mus musculus [10] = species on record: Mus musculus; test: Analgesic efficacy is expressed as percentage of that morphine, done on mouse.; format: functional
Mus musculus [11] = test: MNTD:Maximal nontoxic dose of the compound, done on mouse; sc; format: functional
Outline: (§3)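 Male Swiss-Webster mice dosed sc. The value is the highest dose causing no visible behavioural change (tremors, convulsions, hypomotility etc.), so that treated mice could not be told apart from untreated ones. Behaviour was scored by the Irwin method in groups of at least 10 animals.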

Mus musculus [12] = test: Licking latency was measured before treatment (at dose=10 mg/kg) by using mouse hot plate test; format: functional; outline: as §1
Mus musculus [13] = test: Licking latency was measured after 30 min treatment (at dose=1 mg/kg) by using mouse hot plate test; format: functional; outline: as §1
TE-671 [14] = test: Cholinergic interactions was measured with FLIPR device on TE671 cells and given as Intrinsic activity; format: functional, Homo sapiens
Outline: (§4)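 Cells were plated on poly(ethylenimine)-coated plates and used about 72 h later. Loading was Fluo-3 AM for 1 h at 37 °C, followed by washes in Hepes-salts buffer, pH 7.4. FLIPR recorded Ca2+ fluorescence over 5 min after agonist addition. Responses were normalized to 100 µM nicotine (100%) and unloaded cells (0%), and EC50 and intrinsic activity were derived from concentration-response curves.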

Mus musculus [15] = test: Licking latency was measured after 45 min treatment (at dose=20 mg/kg) by using mouse hot plate test; format: functional; outline: as §1
[16] = biological target: Neuronal acetylcholine receptor; alpha4/beta2 (Rattus norvegicus, UniProt P09483+P12390); test: Cholinergic interactions was measured as displaced [3H][…] from Nicotinic acetylcholine receptor alpha4-beta2 in rat brain membranes; format: cell membranes
Outline: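 Rat cerebral cortical membranes were washed and resuspended in Tris-HCl 50 mM buffer, pH 7.4, then spun at 45000g. Samples held 150-200 µg protein and 0.7 nM [3H]-(-)-cytisine with varying modulator concentrations. Incubation was 75 min at 4 °C in triplicate. Nonspecific binding was defined with 10 µM (-)-nicotine.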

Mus musculus [17] = test: Licking latency was measured after 45 min treatment (at dose=5 mg/kg) by using mouse hot plate test; format: functional; outline: as §1
Mus musculus [18] = test: Licking latency was measured after 30 min treatment (at dose=5 mg/kg) by using mouse hot plate test; format: functional; outline: as §1
Mus musculus [19] = test: Licking latency was measured after 30 min treatment (at dose=20 mg/kg) by using mouse hot plate test; format: functional; outline: as §1
K177 cell line [20] = test: Cholinergic interactions was measured with FLIPR device on […] cells and given as Intrinsic activity; format: functional, Homo sapiens; outline: as §4
K177 cell line [21] = test: Cholinergic interactions was measured with FLIPR device on […] cells and given as EC50.; format: functional, cell-based; settings: Homo sapiens; outline: as §4
IMR-32 [22] = test: Cholinergic interactions was measured with FLIPR device on IMR-32 cells of human neuroblastoma clonal line, given as effective dose; format: functional, cell-based; outline: as §4
TE-671 [23] = test: Cholinergic interactions was measured with FLIPR device on TE671 cells and given as Effective dose; format: functional, cell-based; settings: Homo sapiens; outline: as §4
Mus musculus [24] = test: Licking latency was measured after 45 min treatment (at dose=1 mg/kg) by using mouse hot plate test; format: functional; outline: as §1
Mus musculus [25] = test: Maximal nontoxic dose of the compound, done on mouse; sc; format: functional; outline: as §3
IMR-32 [26] = test: Cholinergic interactions was measured with FLIPR device on cells of IMR-32 human neuroblastoma clonal line and given as Intrinsic activity; format: functional; outline: as §4
Mus musculus [27] = test: Licking latency was measured before treatment (at dose=5 mg/kg) by using mouse hot plate test; format: functional
Outline: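 Male Swiss-Webster mice (22-28 g), 23 ± 1 °C, 12-h light/dark cycle. Hot plate at 52.5 ± 0.1 °C. Mice with pre-drug licking latency below 12 s or over 18 s were rejected. Cutoff 45 s. Compound given sc; latency read before dosing and at 15, 30 and 45 min. 5-12 mice per test.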

Mus musculus [28] = test: Minimal dose able to induce a statistically significant increase of the pain threshold, done on mouse; sc; format: functional; outline: as §2
Mus musculus [29] = test: Licking latency was measured before treatment (at dose=1 mg/kg) by using mouse hot plate test; format: functional; outline: as §1
Mus musculus [30] = test: Licking latency was measured before treatment (at dose=20 mg/kg) by using mouse hot plate test; format: functional; outline: as §1
Mus musculus [31] = test: Licking latency was measured after 15 min treatment (at dose=1 mg/kg) by using mouse hot plate test; format: functional; outline: as §1
Mus musculus [32] = test: Licking latency was measured after 15 min treatment (at dose=5 mg/kg) by using mouse hot plate test; format: functional; outline: as §1
Mus musculus [33] = test: 15.5 Licking latency was measured after 15 min treatment (at dose=5 mg/kg) by using mouse hot plate test; format: functional; outline: as §1
Mus musculus [34] = test: Licking latency was measured after 45 min treatment (at dose=15 mg/kg) by using mouse hot plate test; format: functional; outline: as §1
Mus musculus [35] = test: Licking latency was measured after 15 min treatment (at dose=25 mg/kg) by using mouse hot plate test; format: functional; outline: as §1
Mus musculus [36] = test: Licking latency was measured after 45 min treatment (at dose=25 mg/kg) by using mouse hot plate test; format: functional; outline: as §1
Mus musculus [37] = test: Licking latency was measured after 15 min treatment (at dose=15 mg/kg) by using mouse hot plate test; format: functional; outline: as §1
Mus musculus [38] = test: Licking latency was measured after 30 min treatment (at dose=15 mg/kg) by using mouse hot plate test; format: functional; outline: as §1
Mus musculus [39] = test: Licking latency was measured after 30 min treatment (at dose=25 mg/kg) by using mouse hot plate test; format: functional; outline: as §1
Mus musculus [40] = test: Licking latency was measured before treatment (at dose=15 mg/kg) by using mouse hot plate test; format: functional; outline: as §1

Chain of Neuronal acetylcholine receptor; alpha4/beta2 (P09483 whole entry): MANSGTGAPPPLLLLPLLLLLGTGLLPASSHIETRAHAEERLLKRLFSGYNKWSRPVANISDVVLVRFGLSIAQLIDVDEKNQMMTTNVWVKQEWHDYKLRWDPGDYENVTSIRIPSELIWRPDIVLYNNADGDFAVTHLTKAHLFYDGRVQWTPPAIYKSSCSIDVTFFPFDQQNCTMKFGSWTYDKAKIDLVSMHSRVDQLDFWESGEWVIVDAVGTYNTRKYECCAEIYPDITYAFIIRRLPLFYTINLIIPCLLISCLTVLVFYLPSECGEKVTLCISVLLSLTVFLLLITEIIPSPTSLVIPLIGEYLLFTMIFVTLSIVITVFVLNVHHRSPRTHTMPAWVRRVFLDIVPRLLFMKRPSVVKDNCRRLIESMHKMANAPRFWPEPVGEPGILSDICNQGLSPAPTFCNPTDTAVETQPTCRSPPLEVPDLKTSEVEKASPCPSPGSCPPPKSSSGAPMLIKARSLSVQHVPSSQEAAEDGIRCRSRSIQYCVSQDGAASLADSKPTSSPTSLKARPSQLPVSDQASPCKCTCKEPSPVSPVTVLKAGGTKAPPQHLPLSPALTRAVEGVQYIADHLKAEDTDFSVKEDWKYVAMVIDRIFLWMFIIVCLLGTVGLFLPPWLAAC
Chain of Neuronal acetylcholine receptor; alpha4/beta2 (P12390 whole entry): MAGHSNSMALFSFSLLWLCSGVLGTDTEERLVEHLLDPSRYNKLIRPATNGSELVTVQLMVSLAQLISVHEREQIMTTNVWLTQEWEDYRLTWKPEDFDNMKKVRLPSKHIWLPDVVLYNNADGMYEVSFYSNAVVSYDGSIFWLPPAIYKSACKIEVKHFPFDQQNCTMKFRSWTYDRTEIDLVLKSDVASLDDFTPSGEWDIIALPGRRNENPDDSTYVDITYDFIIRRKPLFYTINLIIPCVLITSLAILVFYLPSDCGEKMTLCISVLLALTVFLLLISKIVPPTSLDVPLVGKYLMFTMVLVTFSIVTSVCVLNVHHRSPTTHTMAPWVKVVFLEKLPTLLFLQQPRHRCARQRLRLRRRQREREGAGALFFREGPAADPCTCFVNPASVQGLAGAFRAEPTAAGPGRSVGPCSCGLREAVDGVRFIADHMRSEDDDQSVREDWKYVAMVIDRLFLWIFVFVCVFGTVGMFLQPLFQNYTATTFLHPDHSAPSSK

Compound: CCN1C2CCC1CN(c1ccc(Cl)nn1)C2
- Licking latency (Mus musculus [1]): 14.3 s
- Licking latency (Mus musculus [2]): 19.3 s
- Licking latency (Mus musculus [3]): 16.4 s
- Licking latency (Mus musculus [4]): 18.4 s
- MAD (Mus musculus [5]): 10 mg/kg
- Licking latency (Mus musculus [6]): 20.5 s
- Analgesic efficacy compared to epibatidine (Mus musculus [7]): 74%
- Licking latency (Mus musculus [8]): 26 s
- Licking latency (Mus musculus [9]): 20.8 s
- Analgesic efficacy compared to morphine (Mus musculus [10]): 61%
- MNTD (Mus musculus [11]): 20 mg/kg
- Licking latency (Mus musculus [12]): 13.2 s

Compound: Clc1ccc(N2CC3CCC(C2)N3)nn1
- Licking latency (Mus musculus [13]): 25.6 s
- Intrinsic activity (TE-671 [14]): 9.6%
- Licking latency (Mus musculus [15]): 33.8 s
- Licking latency (Mus musculus [2]): 32.3 s
- Licking latency (Mus musculus [4]): 38.3 s
- Ki [16]: 4.1 µM
- Licking latency (Mus musculus [17]): 26.5 s
- Licking latency (Mus musculus [18]): 28.5 s
- Efficacy (Mus musculus [7]): 167%
- Licking latency (Mus musculus [19]): 39.8 s
- Efficacy (Mus musculus [10]): 136%
- Intrinsic activity (K177 cell line [20]): 164%
- EC50 (K177 cell line [21]): 24 µM
- Licking latency (Mus musculus [12]): 14.2 s
- EC50 (IMR-32 [22]): 12.2 µM
- EC50 (TE-671 [23]): > 1000 µM
- Licking latency (Mus musculus [24]): 21.5 s
- MNTD (Mus musculus [25]): 30 mg/kg
- Intrinsic activity (IMR-32 [26]): 122.6%
- Licking latency (Mus musculus [27]): 13.7 s
- MAD (Mus musculus [28]): 1 mg/kg
- Licking latency (Mus musculus [29]): 13.5 s
- Licking latency (Mus musculus [30]): 14.3 s
- Licking latency (Mus musculus [31]): 21.5 s
- Licking latency (Mus musculus [32]): 27.8 s

Compound: Clc1cncc(N2CC3CCC(C2)N3)n1
- Licking latency (Mus musculus [2]): 24.6 s
- Licking latency (Mus musculus [3]): 22.3 s
- Licking latency (Mus musculus [4]): 22.5 s
- MAD (Mus musculus [5]): 5 mg/kg
- Licking latency (Mus musculus [17]): 15.7 s
- Licking latency (Mus musculus [18]): 15.5 s
- Analgesic efficacy compared to epibatidine (Mus musculus [7]): 70%
- Analgesic efficacy compared to morphine (Mus musculus [10]): 57%
- MNTD (Mus musculus [11]): 15 mg/kg
- Licking latency (Mus musculus [12]): 13.6 s
- Licking latency (Mus musculus [27]): 15.1 s
- Licking latency (Mus musculus [33]): 19.7 s

Compound: Clc1cccc(N2CC3CCC(C2)N3)n1
- Licking latency (Mus musculus [1]): 14.6 s
- Licking latency (Mus musculus [34]): 22 s
- Licking latency (Mus musculus [35]): 31.9 s
- MAD (Mus musculus [5]): 15 mg/kg
- Licking latency (Mus musculus [36]): 34.2 s
- Analgesic efficacy compared to epibatidine (Mus musculus [7]): 142%
- Analgesic efficacy compared to morphine (Mus musculus [10]): 116%
- MNTD (Mus musculus [11]): 30 mg/kg
- Licking latency (Mus musculus [37]): 23.6 s
- Licking latency (Mus musculus [38]): 22.1 s
- Licking latency (Mus musculus [39]): 37 s
- Licking latency (Mus musculus [40]): 13.5 s
